In one data set the test system is KB. The data set is described as follows: Cytotoxicity against human KB cells assessed as decrease in cell viability after 72 hrs by MTT assay. Type of data set: functional, cell-based.
The next data set relates to HeLa S3. The data set is described as follows: Cytotoxicity against human HeLaS3 cells assessed as decrease in cell viability after 72 to 96 hrs by MTT assay. Type of data set: functional, cell-based. (In general: Tetrazolium dyes change colour on reduction, which living cells bring about.)
The subject of another data set is MCF7. The data set is described as follows: Cytotoxicity against human MCF7 cells assessed as decrease in cell viability after 72 to 96 hrs by MTT assay. Format: functional, cell-based.
Data set [1] has as its system HL-60. The data set is described as follows: Cytotoxicity against human HL60 cells assessed as decrease in cell viability after 48 hrs […]. Format: functional. Conditions: HL-60, 48 h, read-out: LD50 (the source's name). The procedure, abridged:
(§1)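 AML cell lines seeded at 0.5 million cells/mL (counted by Trypan Blue exclusion) and exposed to varying concentrations in triplicate for 48 h. Read-out by flow cytometry after annexin V (FITC or PE) and 7-AAD staining, at least 50 000 events per condition; annexin V/7AAD double-negative cells scored viable. Value reported as LD50.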

For data set [2], the system named is Kasumi 1. The data set is described as follows: Cytotoxicity against human Kasumi-1 cells assessed as decrease in cell viability after 48 hrs by […]. Type of data set: functional. Particulars: Kasumi 1, 48 h, read-out: LD50 (the source's name). The procedure, abridged:
as §1

Data set [3] deals with KG-1. The data set is described as follows: Cytotoxicity against human KG1 cells assessed as decrease in cell viability after 48 hrs […]. Type of data set: functional. Conditions: KG-1, 48 h, read-out: LD50 (the source's name). The procedure, abridged: as §1
Data set [4] relates to MOLM-13. The data set is described as follows: Cytotoxicity against human MOLM13 cells assessed as decrease in cell viability after 48 hrs […]. Conditions: MOLM-13, 48 h, read-out: LD50 (the source's name). Format: functional. The procedure, abridged:
as §1

The test system of data set [5] is MV4-11. The data set is described as follows: Cytotoxicity against human MV4-11 cells assessed as decrease in cell viability after 48 hrs […]. Type of data set: functional. Conditions: MV4-11, 48 h, read-out: LD50 (the source's name). The procedure, abridged:
as §1

Data set [6] has as its system THP-1. The data set is described as follows: Cytotoxicity against human THP1 cells assessed as decrease in cell viability after 48 hrs […]. Format: functional. Conditions: THP-1, 48 h, read-out: LD50 (the source's name). The procedure, abridged: as §1
The test system of data set [7] is TUR. The data set is described as follows: Cytotoxicity against human TUR cells assessed as decrease in cell viability after 48 hrs […]. Format: functional. Conditions: read-out: LD50 (the source's name). The procedure, abridged:
as §1

The subject of data set [8] is U-937. The data set is described as follows: Cytotoxicity against human U937 cells assessed as decrease in cell viability after 48 hrs […]. Format: functional. Conditions: U-937, 48 h, read-out: LD50 (the source's name). The procedure, abridged:
as §1

The subject of data set [9] is Bone marrow cell. The data set is described as follows: Cytotoxicity against human bone marrow cells assessed as decrease in cell viability at 20 uM after 48 hrs by annexin V-FITC/7-AAD staining based flow cytometry relative to control. The procedure, abridged:
(§2)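 Bone marrow and peripheral blood mononuclear cells from healthy donors were isolated by Ficoll density gradient. They were held 1 h in serum-free medium with rhFLT-3 ligand 50 ng/mL, rhSCF 50 ng/mL, rhIL-3 20 ng/mL and rhIL-6 20 ng/mL before drug. Treatment ran 48 h, and viability was read by annexin V/7-AAD flow cytometry relative to untreated control.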
Background: In flow cytometry, cells or beads pass a laser one at a time.

The subject of data set [10] is PBMC. The data set is described as follows: Cytotoxicity against human peripheral blood mononuclear cells assessed as decrease in cell viability at 20 uM after 48 hrs by annexin V-FITC/7-AAD staining based flow cytometry relative to control. The procedure, abridged:
as §2

The subject of data set [11] is HL-60. The data set is described as follows: Cytotoxicity against human HL60 cells assessed as decrease in cell viability at 20 uM after 48 hrs by annexin V-FITC/7-AAD staining based flow cytometry relative to control. Type of data set: functional. The procedure, abridged:
(§3)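 AML cell lines kept at 0.5 million cells/mL and treated in triplicate for 48 h. Cells were stained with annexin V (FITC or PE) plus 7-AAD, and at least 50 000 events were recorded per condition by flow cytometry. Annexin V-/7-AAD- cells were scored viable, with viability taken relative to untreated control.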

In data set [12] the test system is Kasumi 1. The data set is described as follows: Cytotoxicity against human Kasumi-1 cells assessed as decrease in cell viability at 20 uM after 48 hrs by annexin V-FITC/7-AAD staining based flow cytometry relative to control. Type of data set: functional. The procedure, abridged:
as §3

In data set [13] the test system is KG-1. The data set is described as follows: Cytotoxicity against human KG1 cells assessed as decrease in cell viability at 20 uM after 48 hrs by annexin V-FITC/7-AAD staining based flow cytometry relative to control. Type of data set: functional. The procedure, abridged: as §3
Data set [14] deals with MOLM-13. The data set is described as follows: Cytotoxicity against human MOLM13 cells assessed as decrease in cell viability at 20 uM after 48 hrs by annexin V-FITC/7-AAD staining based flow cytometry relative to control. Type of data set: functional. The procedure, abridged:
as §3

Data set [15] deals with MV4-11. The data set is described as follows: Cytotoxicity against human MV4-11 cells assessed as decrease in cell viability at 20 uM after 48 hrs by annexin V-FITC/7-AAD staining based flow cytometry relative to control. Format: functional. The procedure, abridged: as §3
Data set [16] has as its system THP-1. The data set is described as follows: Cytotoxicity against human THP1 cells assessed as decrease in cell viability at 20 uM after 48 hrs by annexin V-FITC/7-AAD staining based flow cytometry relative to control. Format: functional. The procedure, abridged: as §3
The subject of data set [17] is TUR. The data set is described as follows: Cytotoxicity against human TUR cells assessed as decrease in cell viability at 20 uM after 48 hrs by annexin V-FITC/7-AAD staining based flow cytometry relative to control. Format: functional. The procedure, abridged:
as §3

Data set [18] relates to U-937. The data set is described as follows: Cytotoxicity against human U937 cells assessed as decrease in cell viability at 20 uM after 48 hrs by annexin V-FITC/7-AAD staining based flow cytometry relative to control. Format: functional. The procedure, abridged:
as §3

For data set [19], the system named is MOLM-13. The data set is described as follows: Upregulation of heme oxygenase 1 in human MOLM13 cells at 20 uM after 6 hrs by qRT-PCR analysis. Type of data set: functional, cell-based. The procedure, abridged:
(§4)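 MOLM-13 cells at 0.5 million/mL were treated 6 h with 20 μM compound, then total RNA was extracted. One-step TaqMan RT-qPCR was run: RT 48 °C 15 min, then 95 °C 10 min, then 40 cycles of 95 °C 15 s and 60 °C 1 min. Singleplex reactions were in triplicate, with fold change by the 2^-ΔΔCt method.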
Background: Quantitative PCR measures a nucleic acid by following its amplification.

Data set [20] relates to MOLM-13. The data set is described as follows: Upregulation of HSPA1A in human MOLM13 cells at 20 uM after 6 hrs by qRT-PCR analysis. Format: functional, cell-based. The procedure, abridged:
as §4

The test system of data set [21] is MOLM-13. The data set is described as follows: Downregulation of NF-kappaB1A transcription in human MOLM13 cells at 20 uM after 6 hrs by qRT-PCR analysis. Format: functional, cell-based. The procedure, abridged:
as §4

The species named for data set [22] is Homo sapiens. The data set is described as follows: Inhibition of NF-kappaB p65 phosphorylation in human MOLM13 cells at 5 to 20 uM after 6 hrs by Western blot analysis. Format: cell-based. The procedure, abridged:
(§5)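 MOLM-13 cells at 0.5 million/mL were treated 6 h and lysed on ice for 30 min in Tris pH 7.5/NaCl/Triton/SDS buffer with phosphatase and protease inhibitors. Lysates were run on 10% SDS-PAGE and blotted to PVDF. Membranes were probed separately for phospho-p65 and total p65 at 4 °C overnight, detected with IRDye secondaries by infrared imaging, with total p65 as loading control.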

Data set [23] deals with MOLM-13. The data set is described as follows: Effect on total NF-kappaB p65 level in human MOLM13 cells at 5 to 20 uM after 6 hrs by Western blot analysis. Conditions: molm-13, 6 h. Format: cell-based. The procedure, abridged:
as §5

The species named for data set [24] is Homo sapiens. The data set is described as follows: Inhibition of NF-kappaB DNA binding activity in human MOLM13 cells by ELISA. Type of data set: cell-based. The procedure, abridged:
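p65 DNA-binding ELISA in MOLM-13 cells, with TNFα as positive control, run in triplicate.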

The species entered for data set [25] is Homo sapiens. The data set is described as follows: Inhibition of NF-kappaB in human MOLM13 cells assessed as CDK6 gene expression at 10 to 20 uM after 6 hrs by Western blot analysis. Format: cell-based.
The species named for data set [26] is Homo sapiens. The data set is described as follows: Inhibition of NF-kappaB in human MOLM13 cells assessed as MYB gene expression at 10 to 20 uM after 6 hrs by Western blot analysis. Format: cell-based.
The subject of the next data set is Leukemia cell. The data set is described as follows: Cytotoxicity against primary leukemia cells isolated from human AML patient assessed as cell death after 48 hrs by […]. Type of data set: functional. Conditions: read-out: LD50 (the source's name).
The subject of data set [27] is Bone marrow cell. The data set is described as follows: Cytotoxicity against human bone marrow cells assessed as decrease in cell viability at 50 uM after 48 hrs by annexin V-FITC/7-AAD staining based flow cytometry relative to control. The procedure, abridged:
as §2

Data set [28] concerns PBMC. The data set is described as follows: Cytotoxicity against human peripheral blood mononuclear cells assessed as decrease in cell viability at 50 uM after 48 hrs by annexin V-FITC/7-AAD staining based flow cytometry relative to control. The procedure, abridged:
as §2

Molecules are shown by their SMILES. Active and inactive are the calls of the source. The rule behind the calls is not given here. Where only a bound is given, the exact number is not on record here.

For `C=C1C(=O)O[C@@H]2[C@H]3C(C)=CC(=O)C3=C(C)CC[C@@H]12` [DEHYDROLEUCODIN], the IC50 was found to be 5.3 µM in the data set on KB, 10 µM with HeLa S3 and 5 µM in the data set on MCF7. The CC50 with HL-60 [1] is 14.1 µM; in the data set with Kasumi 1 [2], 12.9 µM; in the data set on KG-1 [3], 18.7 µM; in the data set on MOLM-13 [4], 12.6 µM; with MV4-11 [5], 5 µM; with THP-1 [6] it was 16.8 µM. Moreover, the CC50 was found to be 12.2 µM in the data set on TUR [7], 18.9 µM in the data set with U-937 [8] and 9.4 µM with Leukemia cell. Moreover, the Activity result in the data set with Bone marrow cell [9], in the data set on PBMC [10] and with MOLM-13 [23] was “Non-Toxic” throughout. For the same compound, the result in the data set with HL-60 [11], with Kasumi 1 [12], in the data set with KG-1 [13], in the data set with MOLM-13 [14], in the data set with MV4-11 [15] and in the data set with THP-1 [16] was Active. Besides, the outcome with TUR [17], in the data set with U-937 [18], in the data set on MOLM-13 [19], with MOLM-13 [20] and with MOLM-13 [21] was Active. Besides, the inhibition result in the data set listed under Homo sapiens [22], in the data set filed under Homo sapiens [24], in the data set listed under Homo sapiens [25] and in the data set filed under Homo sapiens [26] was “Active” each time.
In the case of `C=C1C(=O)O[C@@H]2[C@@H]1CC/C(C)=C/CC[C@]1(C)O[C@H]21`, the CC50 with HL-60 [1] was 13.9 µM; in the data set with Kasumi 1 [2], 3.6 µM; in the data set with KG-1 [3], more than 20 µM; in the data set on MOLM-13 [4] it was 3.4 µM; in the data set with MV4-11 [5], 8.6 µM; in the data set with THP-1 [6] it was more than 20 µM. Moreover, the CC50 in the data set on TUR [7] is 7.4 µM; in the data set with U-937 [8], 8.4 µM. For the same compound, the outcome in the data set with MOLM-13 [19], with MOLM-13 [20] and in the data set with MOLM-13 [21] was Active. Further, the inhibition entry in the data set listed under Homo sapiens [22], in the data set filed under Homo sapiens [24], in the data set filed under Homo sapiens [25] and in the data set listed under Homo sapiens [26] was “Active” throughout. The Activity entry in the data set on MOLM-13 [23] is “Non-Toxic”.
Take `CC1=CC(=O)C2=C(C)CC[C@@H]3[C@H](OC(=O)[C@H]3C)[C@@H]12` [DESACETOXYMATRICARIN]: the CC50 with HL-60 [1], in the data set on Kasumi 1 [2], in the data set on KG-1 [3], in the data set on MOLM-13 [4], in the data set on MV4-11 [5] and in the data set with THP-1 [6] was more than 20 µM in each case. In addition, the CC50 in the data set on TUR [7] and with U-937 [8] was more than 20 µM in each case. In addition, the Activity entry in the data set with Bone marrow cell [27] and in the data set with PBMC [28] was “Non-Toxic” each time. The outcome in the data set on MOLM-13 [19], in the data set with MOLM-13 [20] and in the data set on MOLM-13 [21] was Active. Moreover, the inhibition result in the data set filed under Homo sapiens [24] was “inactive”.

As usually defined, the IC50 is the midpoint of a concentration-inhibition curve.
